The assay deals with Reverse transcriptase (Human immunodeficiency virus 1, UniProt Q9WKE8). Description: Binding affinity to HIV1 reverse transcriptase treated for 3 mins by surface plasmon resonance. The method, boiled down: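 Kinetic titration SPR at 25 °C against an RT surface, with an untreated dextran surface as reference. Running buffer: 10 mM Hepes, 150 mM NaCl, 3.4 mM EDTA, 0,01% P20, 4% DMSO, pH 7.5. Five sequential 3-min injections at 50 µL·min^-1 (0.075–1.2 µM, 2-fold steps), each followed by 2-min dissociation, and a final 20-min dissociation. Data were double-referenced.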

Here are results for one compound from BindingDB's records for doi:10.1021/jm801330n (University of Siena, 2009).

For the compound `COc1ccc([C@@H]2C[C@H]2CSc2nc([C@H](C)c3c(F)cccc3F)c(C)c(=O)[nH]2)cc1`, the off-rate (koff) worked out at 2.1e-05 s⁻¹.
